Consider twelve molecules from ChEMBL document CHEMBL1145038 (J Med Chem, 2003).

In assay [1] the target is T1, Histamine H3 receptor (Homo sapiens, UniProt Q9Y5N1). In words: Inhibition of human Histamine H3 receptor.
In assay [2] the target is T2, Histamine H3 receptor (Rattus norvegicus, UniProt Q9QYN8). As to the kind of experiment: Affinity against rat Histamine H3 receptor using [3H]N-alpha-methyl histamine. The essentials: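 Male Sprague–Dawley rat brain homogenate without cerebellum (800 μg) incubated 1 h at 25 °C in 50 mM Na₂HPO₄/KH₂PO₄, pH 7.5, with 0.25 nM [³H]Nα-methylhistamine. Filtered on GF/B, scintillation counted. Nonspecific binding with 10 μM thioperamide. IC50 by log probit; Ki = IC50/(1+L/Ka), Ka from Rosenthal analysis of saturation at 0.1–3.0 nM. Mean ± SE.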

Assay [3] deals with T1, Histamine H3 receptor. In words: Inhibition of human H3-receptor using [3H]N-alpha-methyl histamine. The essentials: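 Membrane fractions from stably transfected CHO cells expressing human H3 receptor; radioligand displacement binding.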
For assay [4], the target named is T2, Histamine H3 receptor. As to the kind of experiment: Inhibition of rat Histamine H3 receptor using [3H]N-alpha-methyl histamine. A digest of the protocol: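 Male Sprague–Dawley rat brain (minus cerebellum) homogenate, 800 μg, incubated 1 h at 25 °C in 50 mM Na2HPO4/KH2PO4 pH 7.5 with 0.25 nM radioligand. Bound ligand separated on GF/B filters and counted by scintillation; nonspecific binding taken with 10 μM thioperamide. […] Mean ± SE.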

The target in another assay is Histamine H4 receptor (Homo sapiens, UniProt Q9H3N8). As to the kind of experiment: Inhibition of human Histamine H4 receptor.
Sequence of Histamine H4 receptor (Q9H3N8 whole entry): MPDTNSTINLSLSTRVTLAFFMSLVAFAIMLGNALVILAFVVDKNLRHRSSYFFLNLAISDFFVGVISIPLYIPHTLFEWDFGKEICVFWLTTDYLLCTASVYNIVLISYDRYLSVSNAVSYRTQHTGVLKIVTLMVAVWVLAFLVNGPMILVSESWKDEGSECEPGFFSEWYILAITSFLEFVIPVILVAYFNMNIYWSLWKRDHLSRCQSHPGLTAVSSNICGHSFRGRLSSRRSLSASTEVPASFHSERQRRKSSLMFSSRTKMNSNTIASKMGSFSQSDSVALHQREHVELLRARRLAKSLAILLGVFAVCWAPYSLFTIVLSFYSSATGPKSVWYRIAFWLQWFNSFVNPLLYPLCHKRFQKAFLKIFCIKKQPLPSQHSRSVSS

T2 sequence (Q9QYN8 whole entry): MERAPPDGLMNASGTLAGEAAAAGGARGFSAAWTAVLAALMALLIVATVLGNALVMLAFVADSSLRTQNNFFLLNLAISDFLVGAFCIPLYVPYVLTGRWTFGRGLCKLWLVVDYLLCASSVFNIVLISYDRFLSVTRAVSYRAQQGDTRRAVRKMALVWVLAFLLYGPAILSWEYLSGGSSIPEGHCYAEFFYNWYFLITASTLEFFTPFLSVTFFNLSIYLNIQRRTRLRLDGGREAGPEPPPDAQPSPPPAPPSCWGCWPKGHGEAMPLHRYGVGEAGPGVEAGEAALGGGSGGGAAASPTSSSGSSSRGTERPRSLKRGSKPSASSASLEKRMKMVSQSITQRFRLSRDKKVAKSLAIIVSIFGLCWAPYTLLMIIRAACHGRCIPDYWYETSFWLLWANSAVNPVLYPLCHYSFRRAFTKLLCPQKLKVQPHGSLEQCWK
T1 sequence (Q9Y5N1 whole entry): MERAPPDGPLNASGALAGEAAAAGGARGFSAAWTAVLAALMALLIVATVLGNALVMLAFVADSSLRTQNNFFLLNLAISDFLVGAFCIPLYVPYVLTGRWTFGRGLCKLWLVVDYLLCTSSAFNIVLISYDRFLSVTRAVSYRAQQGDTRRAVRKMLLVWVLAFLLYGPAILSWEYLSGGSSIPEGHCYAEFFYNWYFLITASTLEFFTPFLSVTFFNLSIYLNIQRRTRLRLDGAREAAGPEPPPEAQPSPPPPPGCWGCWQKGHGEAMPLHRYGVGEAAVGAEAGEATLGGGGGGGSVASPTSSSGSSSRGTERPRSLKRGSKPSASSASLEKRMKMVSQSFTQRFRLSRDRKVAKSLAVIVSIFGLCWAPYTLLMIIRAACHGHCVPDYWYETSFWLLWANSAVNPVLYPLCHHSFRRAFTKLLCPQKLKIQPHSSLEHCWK

Consider `NCC[C@H]1C[C@H]1c1cnc[nH]1`, for which, on Histamine H3 receptor [1], the concentration giving a half-maximal response (EC50) came to 1410 nM. At Histamine H3 receptor [2], this molecule had an inhibition constant Ki of 4.78 nM.
`N[C@@H]1C[C@H]1c1cnc[nH]1` [VUF-5296] yielded a half-maximal effective concentration (EC50) on Histamine H3 receptor [1] of 724 nM. For the same molecule, on Histamine H3 receptor [2], the inhibition constant (Ki) came to 42.2 nM.
Take `N[C@@H]1C[C@@H]1c1c[nH]cn1`: the Ki at Histamine H3 receptor [2] was found to be 91.2 nM. In addition, at Histamine H3 receptor [3], the concentration for a half-maximal effect (EC50) stood at 2330 nM.
Take `NC[C@H]1C[C@H]1c1cnc[nH]1`: on Histamine H3 receptor [2], the affinity corresponds to a Ki of 64.7 nM.
Consider `NCC[C@@H]1C[C@@H]1c1cnc[nH]1`, for which, at Histamine H3 receptor [1], the half-maximal effective concentration (EC50) came out at 10 nM. The same molecule showed an inhibition constant (Ki) on Histamine H3 receptor [2] of 1.31 nM.
As for `NC[C@H]1C[C@@H]1c1cnc[nH]1`, the affinity on Histamine H3 receptor [2], expressed as Ki, was 10.1 nM.
`N[C@H]1C[C@H]1c1c[nH]cn1` returned an inhibition constant Ki on Histamine H3 receptor [2] of 1380 nM.
At Histamine H3 receptor [4], `S=C(NC1CCCCC1)N1CCC(c2cnc[nH]2)CC1` [THIOPERAMIDE] had a Ki of 2.65 nM.
As to `NC[C@@H]1C[C@@H]1c1cnc[nH]1`, the response on Histamine H3 receptor [1] was half-maximal at 96 nM (EC50). At Histamine H3 receptor [2], this molecule gave a Ki of 2.5 nM.
With `NC[C@@H]1C[C@H]1c1c[nH]cn1`, the Ki at Histamine H3 receptor [2] amounted to 22.6 nM.
With `N=C(N)SCCc1cnc[nH]1` [IMETIT], the EC50 at Histamine H4 receptor came out at 51 nM; at Histamine H3 receptor [1] it was 1.9 nM.
At Histamine H3 receptor [1], `N[C@H]1C[C@@H]1c1c[nH]cn1` [VUF-5297] showed a concentration for a half-maximal effect (EC50) of 42 nM. Affinity at Histamine H3 receptor [2] was put at a Ki of 4.3 nM.

Usually EC50 stands for the concentration that produces a half-maximal response. In general, Ki refers to a measure of affinity in units of concentration, obtained from inhibition or displacement. A lower Ki goes with higher affinity.
